Experimental findings from ChEMBL document CHEMBL3124771, “Design, synthesis and antitubercular evaluation of novel series of N-[4-(piperazin-1-yl)phenyl]cinnamamide derivatives” (Eur J Med Chem, 2014) are described below.

The structures appear in SMILES notation. In brackets after ≈: the same amount, converted by molar mass.

For the first data set, the system named is Mycobacterium tuberculosis. Briefly: Antitubercular activity against Mycobacterium tuberculosis H37Rv after 7 days by resazurin microtitre assay. Type of data set: functional. The conditions noted are these: 168 h. The essentials: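 M. tb H37Rv in Middlebrook 7H9 broth; compounds dissolved in DMSO (2 mg/ml stock), serially diluted in 96-well plate to 1.56–50 μg/ml, 100 μl cell suspension per well. After 7 days, 0.02% w/v resazurin added, incubated 1 more day; MIC = lowest concentration preventing blue-to-pink colour change (>90% inhibition), read visually. Isoniazid reference.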
(Resazurin is reduced to fluorescent resorufin, in cell work by metabolically active cells.)
A word on the MIC90: it is the lowest concentration that inhibits either 90% of growth or 90% of the strains tested, depending on the study. The compound `O=C(/C=C/c1ccccc1)Nc1ccc(N2CCN(C(=O)c3cc(Cl)cc(Cl)c3)CC2)c(F)c1` displayed an MIC90 of 12.5 µg/mL (≈ 25.1 µM).
Regarding `O=C(/C=C/c1ccccc1)Nc1ccc(N2CCN(C(=O)c3ccc([N+](=O)[O-])cc3)CC2)cc1`, the MIC90 is more than 50 µg/mL.
In turn, `O=C(/C=C/c1ccccc1)Nc1ccc(N2CCN(C(=O)c3ccc(F)cc3)CC2)c(F)c1` registered an MIC90 of more than 50 µg/mL.
`O=C(/C=C/c1ccccc1)Nc1ccc(N2CCN(C(=O)c3ccccc3C(F)(F)F)CC2)c(F)c1` came in with an MIC90 of 3.12 µg/mL (≈ 6.28 µM).
Same read-out and setting: the result for `O=C(/C=C/c1ccccc1)Nc1ccc(N2CCN(C(=O)c3ccc([N+](=O)[O-])cc3)CC2)c(F)c1` reads 12.5 µg/mL (≈ 26.3 µM).
The compound `O=C(/C=C/c1ccc([N+](=O)[O-])cc1)Nc1ccc(N2CCN(C(=O)c3ccc(F)cc3)CC2)cc1` showed an MIC90 of 12.5 µg/mL (≈ 26.3 µM).
Still for that read-out and setting: in the case of `O=C(/C=C/c1ccc([N+](=O)[O-])cc1)Nc1ccc(N2CCN(C(=O)c3cc(Cl)cc(Cl)c3)CC2)cc1` it was more than 50 µg/mL; in that of `O=C(/C=C/c1ccc([N+](=O)[O-])cc1)Nc1ccc(N2CCN(C(=O)c3ccccc3C(F)(F)F)CC2)cc1`, more than 50 µg/mL; in that of `O=C(/C=C/c1ccc([N+](=O)[O-])cc1)Nc1ccc(N2CCN(C(=O)c3ccc([N+](=O)[O-])cc3)CC2)cc1`, more than 50 µg/mL.
On the same count and under the same terms, in the case of `O=C(/C=C/c1ccc([N+](=O)[O-])cc1)Nc1ccc(N2CCN(C(=O)c3ccc(F)cc3)CC2)c(F)c1` it was 12.5 µg/mL (≈ 25.4 µM); in that of `O=C(/C=C/c1ccc([N+](=O)[O-])cc1)Nc1ccc(N2CCN(C(=O)c3cc(Cl)cc(Cl)c3)CC2)c(F)c1`, 12.5 µg/mL (≈ 23 µM); in that of `O=C(/C=C/c1ccc([N+](=O)[O-])cc1)Nc1ccc(N2CCN(C(=O)c3ccccc3C(F)(F)F)CC2)c(F)c1`, more than 50 µg/mL.
On the same count and under the same terms, the result for `O=C(/C=C/c1ccc([N+](=O)[O-])cc1)Nc1ccc(N2CCN(C(=O)c3ccc([N+](=O)[O-])cc3)CC2)c(F)c1` reads more than 50 µg/mL; that for `O=C(/C=C/c1ccccc1)Nc1ccc(N2CCN(C(=O)c3ccncc3)CC2)cc1`, 50 µg/mL (≈ 121 µM).
`O=C(/C=C/c1ccccc1)Nc1ccc(N2CCN(C(=O)c3ccncc3)CC2)c(F)c1` came in with an MIC90 of more than 50 µg/mL.
The compound `O=C(/C=C/c1ccc([N+](=O)[O-])cc1)Nc1ccc(N2CCN(C(=O)c3ccncc3)CC2)cc1` displayed an MIC90 of more than 50 µg/mL.
In the case of `O=C(/C=C/c1ccc([N+](=O)[O-])cc1)Nc1ccc(N2CCN(C(=O)c3ccncc3)CC2)c(F)c1`, the MIC90 turned out to be 12.5 µg/mL (≈ 26.3 µM).
On the same count and under the same terms, the result for `CCN1CCN(c2ccc(NC(=O)/C=C/c3ccc([N+](=O)[O-])cc3)cc2)CC1` reads 12.5 µg/mL (≈ 32.9 µM).
`O=C(/C=C/c1ccc([N+](=O)[O-])cc1)Nc1ccc(N2CCN(c3ccccn3)CC2)cc1` yielded an MIC90 of more than 50 µg/mL.
For `CC(C)(C)OC(=O)N1CCN(c2ccc(NC(=O)/C=C/c3ccc([N+](=O)[O-])cc3)cc2)CC1`, the MIC90 was 12.5 µg/mL (≈ 27.6 µM).
The same measure, in the same setting: in the case of `CN1CCN(c2ccc(NC(=O)/C=C/c3ccc([N+](=O)[O-])cc3)cc2F)CC1` it was 25 µg/mL (≈ 65 µM).
`CCN1CCN(c2ccc(NC(=O)/C=C/c3ccc([N+](=O)[O-])cc3)cc2F)CC1`: the MIC90 was more than 50 µg/mL.
The same measure, in the same setting: the result for `O=C(/C=C/c1ccc([N+](=O)[O-])cc1)Nc1ccc(N2CCN(c3ccccn3)CC2)c(F)c1` reads more than 50 µg/mL.
Same read-out and setting: the result for `CC(C)(C)OC(=O)N1CCN(c2ccc(NC(=O)/C=C/c3ccc([N+](=O)[O-])cc3)cc2F)CC1` reads 50 µg/mL (≈ 106 µM); that for `O=C(/C=C/c1ccccc1)Nc1ccc(N2CCNCC2)cc1`, 12.5 µg/mL (≈ 40.7 µM); that for `O=C(/C=C/c1ccccc1)Nc1ccc(N2CCNCC2)c(F)c1`, 25 µg/mL (≈ 76.8 µM).
The same measure, in the same setting: in the case of `O=C(/C=C/c1ccc([N+](=O)[O-])cc1)Nc1ccc(N2CCNCC2)cc1` it was 50 µg/mL (≈ 142 µM); in that of `O=C(/C=C/c1ccc([N+](=O)[O-])cc1)Nc1ccc(N2CCNCC2)c(F)c1`, 12.5 µg/mL (≈ 33.7 µM); in that of `COC(=O)N1CCN(c2ccc(NC(=O)/C=C/c3ccccc3)cc2)CC1`, more than 50 µg/mL.
Compound `CCOC(=O)N1CCN(c2ccc(NC(=O)/C=C/c3ccccc3)cc2)CC1` showed an MIC90 of more than 50 µg/mL.
Same read-out and setting: in the case of `O=C(/C=C/c1ccccc1)Nc1ccc(N2CCN(C(=O)Oc3ccccc3)CC2)cc1` it was more than 50 µg/mL; in that of `COC(=O)N1CCN(c2ccc(NC(=O)/C=C/c3ccccc3)cc2F)CC1`, more than 50 µg/mL; in that of `CCOC(=O)N1CCN(c2ccc(NC(=O)/C=C/c3ccccc3)cc2F)CC1`, more than 50 µg/mL.
Still for that read-out and setting: in the case of `O=C(/C=C/c1ccccc1)Nc1ccc(N2CCN(C(=O)Oc3ccccc3)CC2)c(F)c1` it was more than 50 µg/mL; in that of `COC(=O)N1CCN(c2ccc(NC(=O)/C=C/c3ccc([N+](=O)[O-])cc3)cc2)CC1`, more than 50 µg/mL.
Still for that read-out and setting: in the case of `CCOC(=O)N1CCN(c2ccc(NC(=O)/C=C/c3ccc([N+](=O)[O-])cc3)cc2)CC1` it was more than 50 µg/mL.
On to `O=C(/C=C/c1ccc([N+](=O)[O-])cc1)Nc1ccc(N2CCN(C(=O)Oc3ccccc3)CC2)cc1`, for which the MIC90 was more than 50 µg/mL.
Same read-out and setting: in the case of `COC(=O)N1CCN(c2ccc(NC(=O)/C=C/c3ccc([N+](=O)[O-])cc3)cc2F)CC1` it was more than 50 µg/mL; in that of `CCOC(=O)N1CCN(c2ccc(NC(=O)/C=C/c3ccc([N+](=O)[O-])cc3)cc2F)CC1`, more than 50 µg/mL.
Same read-out and setting: the result for `O=C(/C=C/c1ccc([N+](=O)[O-])cc1)Nc1ccc(N2CCN(C(=O)Oc3ccccc3)CC2)c(F)c1` reads more than 50 µg/mL; that for `O=C(/C=C/c1ccccc1)Nc1ccc(N2CCN(C(=O)c3ccc(F)cc3)CC2)cc1`, 25 µg/mL (≈ 58.2 µM); that for `O=C(/C=C/c1ccccc1)Nc1ccc(N2CCN(C(=O)c3cc(Cl)cc(Cl)c3)CC2)cc1`, more than 50 µg/mL.
For the compound `O=C(/C=C/c1ccccc1)Nc1ccc(N2CCN(C(=O)c3ccccc3C(F)(F)F)CC2)cc1`, the MIC90 turned out to be 50 µg/mL (≈ 104 µM).
The same measure, in the same setting: in the case of `CN1CCN(c2ccc(NC(=O)/C=C/c3ccccc3)cc2)CC1` it was 6.25 µg/mL (≈ 19.4 µM); in that of `CCN1CCN(c2ccc(NC(=O)/C=C/c3ccccc3)cc2)CC1`, 12.5 µg/mL (≈ 37.3 µM).
The same measure, in the same setting: the result for `O=C(/C=C/c1ccccc1)Nc1ccc(N2CCN(c3ccccn3)CC2)cc1` reads more than 50 µg/mL; that for `CC(C)(C)OC(=O)N1CCN(c2ccc(NC(=O)/C=C/c3ccccc3)cc2)CC1`, 12.5 µg/mL (≈ 30.7 µM).
On the same count and under the same terms, the result for `CN1CCN(c2ccc(NC(=O)/C=C/c3ccccc3)cc2F)CC1` reads 25 µg/mL (≈ 73.7 µM); that for `CCN1CCN(c2ccc(NC(=O)/C=C/c3ccccc3)cc2F)CC1`, 12.5 µg/mL (≈ 35.4 µM); that for `O=C(/C=C/c1ccccc1)Nc1ccc(N2CCN(c3ccccn3)CC2)c(F)c1`, more than 50 µg/mL.
`CC(C)(C)OC(=O)N1CCN(c2ccc(NC(=O)/C=C/c3ccccc3)cc2F)CC1` displayed an MIC90 of 50 µg/mL (≈ 118 µM).
On the same count and under the same terms, the result for `CN1CCN(c2ccc(NC(=O)/C=C/c3ccc([N+](=O)[O-])cc3)cc2)CC1` reads 12.5 µg/mL (≈ 34.1 µM); that for `NNC(=O)c1ccncc1` [ISONIAZID], 0.39 µg/mL (≈ 2.84 µM).

Tested on in another data set: not listed separately
Briefly: Selectivity index, ratio of IC50 for African green monkey Vero cells to MIC for Mycobacterium tuberculosis H37Rv. Format: toxicity, cell-based. The conditions noted are these: read-out: Selectivity Index. The essentials: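 SI = Vero IC50 / H37Rv MIC. Vero cytotoxicity by MTT: subcultured cells exposed 72 h to 125, 62.5, 31.25 μg/ml; MTT added 4 h, formazan dissolved in DMSO. MIC by REMA: H37Rv in 7H9 broth, 1.56–50 μg/ml serial dilutions, 7 days then resazurin 1 day, visual colour read.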
Regarding `O=C(/C=C/c1ccccc1)Nc1ccc(N2CCN(C(=O)c3ccccc3C(F)(F)F)CC2)c(F)c1`, the selectivity ratio is more than 40.
On the same count and under the same terms, the result for `O=C(/C=C/c1ccc([N+](=O)[O-])cc1)Nc1ccc(N2CCN(C(=O)c3ccc(F)cc3)CC2)cc1` reads more than 10; that for `O=C(/C=C/c1ccc([N+](=O)[O-])cc1)Nc1ccc(N2CCN(C(=O)c3ccncc3)CC2)c(F)c1`, more than 10.
The same measure, in the same setting: in the case of `CN1CCN(c2ccc(NC(=O)/C=C/c3ccccc3)cc2)CC1` it was more than 10.
Same read-out and setting: in the case of `CCN1CCN(c2ccc(NC(=O)/C=C/c3ccccc3)cc2F)CC1` it was more than 10.

The subject of another data set is Vero. Briefly: Cytotoxicity against African green monkey Vero cells after 72 hrs by MTT assay. Type of data set: cell-based. The conditions noted are these: Chlorocebus sabaeus. The essentials: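 Vero cells subcultured, then exposed to compound at 125, 62.5 and 31.25 μg/ml for 72 h. MTT added for a further 4 h; formazan dissolved in DMSO. Viability read from tetrazolium-to-formazan conversion and reported as IC50.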
Background: Formazan colour is commonly taken as a measure of viable cells.
The term IC50 denotes the concentration that gives 50% inhibition. For the compound `O=C(/C=C/c1ccccc1)Nc1ccc(N2CCN(C(=O)c3ccccc3C(F)(F)F)CC2)c(F)c1`, the IC50 was more than 125 µg/mL.
The same measure, in the same setting: the result for `O=C(/C=C/c1ccc([N+](=O)[O-])cc1)Nc1ccc(N2CCN(C(=O)c3ccc(F)cc3)CC2)cc1` reads more than 125 µg/mL; that for `O=C(/C=C/c1ccc([N+](=O)[O-])cc1)Nc1ccc(N2CCN(C(=O)c3ccncc3)CC2)c(F)c1`, more than 125 µg/mL; that for `CN1CCN(c2ccc(NC(=O)/C=C/c3ccccc3)cc2)CC1`, more than 125 µg/mL.
Compound `CCN1CCN(c2ccc(NC(=O)/C=C/c3ccccc3)cc2F)CC1` gave an IC50 of more than 125 µg/mL.
